“Also recorded” adds a separate entry of the source.
What was measured:
DCAF15 = DCAF15 (Homo sapiens, UniProt Q66K64); assay: TR-FRET competition assay: displacement of BodipyFL-E7820 from DCAF15; format: binding; conditions: for DCAF15 binding, in words: relative to E7820
RBM39RRM2-biotin = target: T1, RBM39RRM2-biotin (Homo sapiens, UniProt Q14498); assay: TR-FRET titration of BodipyFL-E7820 probe to RBM39RRM2-biotin; format: binding; conditions: probe titrated to RBM39RRM2-biotin
T1 sequence (Q14498 245-332): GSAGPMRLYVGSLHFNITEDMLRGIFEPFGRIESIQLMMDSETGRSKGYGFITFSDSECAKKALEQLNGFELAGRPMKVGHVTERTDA
Procedure, shortened: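 RBM39RRM2 was Avi-tagged and biotinylated in vitro with BirA, then gel-filtered. It was mixed with 2 nM terbium-streptavidin in Tris pH 8.0/NaCl/Pluronic F-68/BSA buffer. Increasing BodipyFL-E7820 probe was added at 2% DMSO, 15 min room temperature. The 520/490 nm ratio without protein was subtracted, and KD came from a one-site specific-binding fit. Three independent replicates.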

Row | SMILES | DCAF15 binding, in words (DCAF15) | compound binding to RBM39 (RBM39RRM2-biotin) | Ki (DCAF15) [µM]
1 | N#Cc1cccc(S(=O)(=O)Nc2cccc3c(C#N)c[nH]c23)c1 [desmethyl-E7820] | significant loss of DCAF15 binding | – | –
2 | Cc1cc(C)n2c1C=C1C=CC(CCC(=O)NCCCCCCOc3ccc(S(=O)(=O)Nc4ccc(C)c5c(C#N)c[nH]c45)cc3C#N)=[N+]1[B-]2(F)F [BodipyFL-E7820, N-(6-(2-cyano-4-(N-(3-cyano-4-methyl-1H-indol-7-yl)sulfamoyl)phenoxy)hexyl)-3-(5,5-difluoro-7,9-dimethyl-5H-5λ^4,6λ^4-dipyrrolo[1,2-c:2',1'-f][1,3,2]diazaborinin-3-yl)propanamide] | – | only observed for DDB1ΔB-DCAF15biotin | –
3 | NS(=O)(=O)c1ccc(S(=O)(=O)Nc2cccc3c(Cl)c[nH]c23)cc1 [indisulam] | significant loss of DCAF15 binding; also recorded: significant loss in affinity for DCAF15 | – | > 50
